Here are results for four compounds from ChEMBL document CHEMBL1158037, “Taraxasterane- and ursane-type triterpenes from Nerium oleander and their biological activities” (J Nat Prod, 2006).

Each structure is given as a SMILES string.

Experiment [1] can be described thus: Cytotoxicity against human Hep G2 by WST-8 assay. It is filed as functional. Conditions: HepG2. In short, it runs like this:
(§1)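 Growth inhibition of WI-38, VA-13 and HepG2 cells, with Taxol and ADM as positive controls; IC50 taken as concentration giving 50% growth inhibition.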

Experiment [2] in a line: Cytotoxicity against human WI38 cells by WST-8 assay. The experiment is classed as cell-based. The settings on record: WI-38. In short, it runs like this:
as §1
Background: Formazan colour is commonly taken as a measure of viable cells.

For experiment [3], the system named is A549. Briefly: Antiinflammatory activity in human A549 cells assessed as inhibition of ICAM1 induction pretreated for 1 hr before IL1alpha challenge and incubated for 6 hrs in presence of IL1alpha. The experiment is classed as functional, cell-based. The gist of the method:
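A549 cells (human lung carcinoma, used as endothelial model) exposed to a range of compound concentrations for 1 h, then IL-1α added and culture continued 6 h. ICAM-1 measured by primary and secondary antibodies plus enzyme substrate, absorbance at 415 nm. Triplicate cultures; IC50 reported.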

For experiment [4], the system named is A549. Briefly: Cytotoxicity against human A549 cells after 24 hrs by MTT assay. The experiment is classed as functional, cell-based. The settings on record: A549, 24 h. In short, it runs like this:
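A549 cells incubated 24 h with serial dilutions of compound; viability (%) by MTT used to derive IC50. Triplicate cultures.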

The test system of another experiment is WI-38 VA13. Briefly: Cytotoxicity against human VA-13 cells by WST-8 assay. It is filed as functional, cell-based. The gist of the method: as §1

With `C[C@H]1[C@H](C)CC[C@]2(C=O)CC[C@]3(C)C(=CC[C@@H]4[C@@]5(C)CC[C@H](O)C(C)(C)[C@@H]5CC[C@]43C)[C@H]12`, the IC50 (as a rule, the concentration at which inhibition is half-maximal) in experiment [1] was 99 µM; in experiment [2] it was 94.7 µM; in the experiment with A549 [3], 158 µM; with A549 [4] it was 205 µM; in the experiment on WI-38 VA13, 85.4 µM.
In the case of `C[C@H]1[C@H](C)CC[C@]2(O)CC[C@]3(C)C(=CC[C@@H]4[C@@]5(C)CC[C@H](O)C(C)(C)[C@@H]5CC[C@]43C)[C@H]12`, the IC50 in experiment [1] was 21.1 µM; in experiment [2], 20.1 µM; in the experiment on A549 [3], > 316 µM; in the experiment on A549 [4], > 316 µM; with WI-38 VA13 it was 108 µM.
With `CO[C@H]1O[C@@]2(C)CC[C@@]13CC[C@]1(C)[C@H](CC[C@@H]4[C@@]5(C)CC[C@H](O)C(C)(C)[C@@H]5CC[C@]41C)[C@H]3[C@@H]2C`, the concentration for half-maximal inhibition (IC50) in experiment [1] came out at 10.3 µM; in experiment [2] it was 11.8 µM; in the experiment on A549 [3], 80 µM; in the experiment on A549 [4] it was 76 µM; with WI-38 VA13 it was 11.7 µM.
In the same order, the values of `C[C@H]1[C@@H]2[C@H]3CC[C@@H]4[C@@]5(C)CC[C@H](O)C(C)(C)[C@@H]5CC[C@@]4(C)[C@]3(C)CC[C@@]23C=C[C@]1(C)OC3` are 155 µM, 83.8 µM, > 316 µM, > 316 µM and 111 µM.
